Results from ChEMBL document CHEMBL4184148 (Bioorg Med Chem Lett, 2017).
pEC50, pIC50: −log10 of the molar value.

Assays:
[1] = biological target: Mitogen-activated protein kinase kinase kinase 2 (Homo sapiens) (UniProt Q9Y2U5); test: Binding affinity to wild-type human partial length MAP3K2 (S315 to H619 residues) expressed in HEK293 cells at 1 uM by Kinomescan method relative to control; type: cell-based
[2] = biological target: Cyclin-dependent kinase 5 (Homo sapiens) (UniProt Q00535); test: Binding affinity to wild-type human full length CDK5 (M1 to P292 residues) expressed in Escherichia coli BL21 at 1 uM by Kinomescan method relative to control
Sequence of Cyclin-dependent kinase 5 (Homo sapiens) (Q00535 whole entry, looked up, the tested form may be a part): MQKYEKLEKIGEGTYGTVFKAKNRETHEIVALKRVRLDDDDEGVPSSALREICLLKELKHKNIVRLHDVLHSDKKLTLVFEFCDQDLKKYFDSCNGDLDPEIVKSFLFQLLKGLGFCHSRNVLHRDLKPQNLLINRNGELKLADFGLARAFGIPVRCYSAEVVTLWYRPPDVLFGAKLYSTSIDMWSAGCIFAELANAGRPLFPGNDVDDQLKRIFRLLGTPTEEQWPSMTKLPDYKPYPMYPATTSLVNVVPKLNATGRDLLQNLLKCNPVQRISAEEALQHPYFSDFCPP
Procedure, shortened: (§1)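 Run as one kinome-wide competition binding panel with each compound at a single fixed concentration. Results were plotted as a kinome-wide selectivity map.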

[3] = biological target: Ephrin type-A receptor 4 (Homo sapiens) (UniProt P54764); test: Binding affinity to wild-type human partial length EPHA4 (T601 to R897 residues) expressed in Escherichia coli BL21 at 1 uM by Kinomescan method relative to control
[4] = biological target: Serine/threonine-protein kinase RIO3 (Homo sapiens) (UniProt O14730); test: Binding affinity to wild-type human full length RIOK3 (M1 to E519 residues) expressed in Escherichia coli BL21 at 1 uM by Kinomescan method relative to control
Sequence of Serine/threonine-protein kinase RIO3 (Homo sapiens) (O14730 whole entry, the tested form may be a part): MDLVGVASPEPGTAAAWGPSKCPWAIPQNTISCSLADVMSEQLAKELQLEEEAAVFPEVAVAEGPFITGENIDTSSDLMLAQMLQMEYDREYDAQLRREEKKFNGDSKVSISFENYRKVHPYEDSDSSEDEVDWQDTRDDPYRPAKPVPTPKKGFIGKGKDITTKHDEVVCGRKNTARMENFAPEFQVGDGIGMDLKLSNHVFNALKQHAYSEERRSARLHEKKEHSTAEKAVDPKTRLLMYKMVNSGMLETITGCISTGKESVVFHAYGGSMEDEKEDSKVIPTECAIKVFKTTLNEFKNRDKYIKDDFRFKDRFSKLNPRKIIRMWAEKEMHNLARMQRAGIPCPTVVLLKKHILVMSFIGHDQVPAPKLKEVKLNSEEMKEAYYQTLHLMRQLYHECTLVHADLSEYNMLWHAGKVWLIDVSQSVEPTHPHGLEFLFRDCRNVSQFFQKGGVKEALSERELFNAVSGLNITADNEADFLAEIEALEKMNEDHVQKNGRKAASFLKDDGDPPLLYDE
Procedure, shortened: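 Kinome-wide competition binding panel run by an outside provider, with each compound tested at a single concentration. Activity is read against the kinase panel.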

[5] = biological target: Serine/threonine-protein kinase 16 (Homo sapiens) (UniProt O75716); test: Binding affinity to wild-type human partial length STK16 (G11 to I305 residues) expressed in Escherichia coli BL21 at 1 uM by Kinomescan method relative to control
Aurora kinase A = biological target: T1, Aurora kinase A (Homo sapiens, UniProt O14965); test: Inhibition of Aurora A auto-phosphorylation in human HCT116 cells after 4 hrs by Western blot analysis; type: cell-based
T1 sequence (O14965 whole entry): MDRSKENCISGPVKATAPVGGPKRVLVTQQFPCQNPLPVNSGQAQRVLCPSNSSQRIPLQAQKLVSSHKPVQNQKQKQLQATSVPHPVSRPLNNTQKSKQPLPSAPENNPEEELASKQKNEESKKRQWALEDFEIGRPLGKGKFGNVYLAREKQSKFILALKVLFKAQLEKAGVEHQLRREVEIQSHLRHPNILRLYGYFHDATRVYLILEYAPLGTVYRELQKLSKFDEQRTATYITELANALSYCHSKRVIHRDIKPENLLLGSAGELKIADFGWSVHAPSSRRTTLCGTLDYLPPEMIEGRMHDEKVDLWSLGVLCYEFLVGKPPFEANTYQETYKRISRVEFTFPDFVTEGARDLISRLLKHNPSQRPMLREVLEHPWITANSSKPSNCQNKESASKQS
Procedure, shortened: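 Cells treated with compound in dose response for 4 h. Phospho-Aurora A (auto-phosphorylation) read by western blot. EC50 derived from dose-response curves over three replicate experiments.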

[6] = biological target: Activated CDC42 kinase 1 (Homo sapiens) (UniProt Q07912); test: Binding affinity to wild-type human partial length TNK2 (S159 to D474 residues) expressed in Escherichia coli BL21 at 1 uM by Kinomescan method relative to control
[7] = biological target: Cyclin-dependent kinase 7 (Homo sapiens) (UniProt P50613); test: Binding affinity to wild-type human full length CDK7 (M1 to L344 residues) expressed in HEK293 cells at 1 uM by Kinomescan method relative to control; type: cell-based; procedure, shortened: as §1
Sequence of Cyclin-dependent kinase 7 (Homo sapiens) (P50613 whole entry, the tested form may be a part): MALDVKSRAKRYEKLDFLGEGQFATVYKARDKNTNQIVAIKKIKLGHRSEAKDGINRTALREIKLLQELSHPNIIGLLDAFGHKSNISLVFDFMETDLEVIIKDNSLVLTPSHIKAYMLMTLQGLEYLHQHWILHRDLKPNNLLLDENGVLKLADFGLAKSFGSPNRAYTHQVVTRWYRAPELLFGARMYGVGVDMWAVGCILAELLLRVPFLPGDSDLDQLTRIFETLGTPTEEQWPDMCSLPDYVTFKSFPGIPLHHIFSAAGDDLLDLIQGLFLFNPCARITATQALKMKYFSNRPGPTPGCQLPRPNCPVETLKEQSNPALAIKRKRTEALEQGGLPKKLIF

[8] = test system: Epidermal growth factor receptor (Homo sapiens), P00533 [G719C]; test: Binding affinity to human partial length EGFR G719C mutant (R669 to V1011 residues) expressed in Escherichia coli BL21 at 1 uM by Kinomescan method relative to control
[9] = biological target: Serine/threonine-protein kinase WNK1 (Homo sapiens) (UniProt Q9H4A3); test: Binding affinity to wild-type human partial length WNK1 (Q194 to A490 residues) expressed in HEK293 cells at 1 uM by Kinomescan method relative to control; type: cell-based
[10] = biological target: Inhibitor of nuclear factor kappa-B kinase subunit beta (Homo sapiens) (UniProt O14920); test: Binding affinity to wild-type human full length IKK-beta (M1 to S756 residues) expressed in HEK293 cells at 1 uM by Kinomescan method relative to control; type: cell-based; procedure, shortened: as §1
Sequence of Inhibitor of nuclear factor kappa-B kinase subunit beta (Homo sapiens) (O14920 whole entry, the tested form may be a part): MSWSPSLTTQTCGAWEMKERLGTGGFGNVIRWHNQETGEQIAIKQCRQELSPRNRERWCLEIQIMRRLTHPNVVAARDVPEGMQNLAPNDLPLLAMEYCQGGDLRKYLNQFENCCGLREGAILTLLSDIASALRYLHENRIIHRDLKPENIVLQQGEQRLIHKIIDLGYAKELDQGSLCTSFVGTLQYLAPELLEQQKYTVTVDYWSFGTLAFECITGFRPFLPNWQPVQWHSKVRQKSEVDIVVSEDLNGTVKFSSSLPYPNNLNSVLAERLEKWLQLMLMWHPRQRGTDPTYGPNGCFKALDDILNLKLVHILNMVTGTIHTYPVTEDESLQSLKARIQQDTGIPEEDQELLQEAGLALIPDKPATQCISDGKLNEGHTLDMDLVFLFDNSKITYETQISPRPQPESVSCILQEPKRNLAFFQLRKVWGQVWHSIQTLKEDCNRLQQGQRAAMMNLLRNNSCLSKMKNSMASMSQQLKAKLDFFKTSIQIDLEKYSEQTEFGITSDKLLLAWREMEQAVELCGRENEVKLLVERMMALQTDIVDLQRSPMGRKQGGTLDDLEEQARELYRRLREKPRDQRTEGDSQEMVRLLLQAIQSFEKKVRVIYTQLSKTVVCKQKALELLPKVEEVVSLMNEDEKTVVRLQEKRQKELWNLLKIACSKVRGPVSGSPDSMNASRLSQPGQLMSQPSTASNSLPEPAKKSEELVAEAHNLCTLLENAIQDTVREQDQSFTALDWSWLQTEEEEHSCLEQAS

[11] = biological target: Receptor-interacting serine/threonine-protein kinase 1 (Homo sapiens) (UniProt Q13546); test: Binding affinity to wild-type human partial length RIPK1 (M1 to K305 residues) expressed in Escherichia coli BL21 at 1 uM by Kinomescan method relative to control
Sequence of Receptor-interacting serine/threonine-protein kinase 1 (Homo sapiens) (Q13546 whole entry, the tested form may be a part): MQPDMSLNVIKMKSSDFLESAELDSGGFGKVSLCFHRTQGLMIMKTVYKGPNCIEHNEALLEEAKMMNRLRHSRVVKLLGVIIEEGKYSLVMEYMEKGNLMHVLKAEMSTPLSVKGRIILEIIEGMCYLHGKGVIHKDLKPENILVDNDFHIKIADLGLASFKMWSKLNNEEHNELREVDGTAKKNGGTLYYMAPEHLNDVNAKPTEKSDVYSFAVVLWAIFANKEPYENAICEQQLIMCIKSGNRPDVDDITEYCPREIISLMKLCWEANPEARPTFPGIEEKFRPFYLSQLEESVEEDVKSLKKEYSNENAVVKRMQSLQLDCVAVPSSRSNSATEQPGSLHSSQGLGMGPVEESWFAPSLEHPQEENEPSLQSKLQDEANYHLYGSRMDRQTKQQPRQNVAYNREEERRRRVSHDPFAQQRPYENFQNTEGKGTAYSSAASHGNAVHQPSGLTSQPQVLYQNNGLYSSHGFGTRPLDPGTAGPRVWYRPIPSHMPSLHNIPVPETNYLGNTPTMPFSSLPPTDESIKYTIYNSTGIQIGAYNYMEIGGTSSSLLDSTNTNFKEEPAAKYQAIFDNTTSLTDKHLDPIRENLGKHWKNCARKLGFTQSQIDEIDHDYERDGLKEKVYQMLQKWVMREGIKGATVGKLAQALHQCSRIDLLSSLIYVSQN

[12] = biological target: Tyrosine-protein kinase receptor UFO (Homo sapiens) (UniProt P30530); test: Binding affinity to wild-type human partial length AXL (R497 to Y821 residues) expressed in Escherichia coli BL21 at 1 uM by Kinomescan method relative to control
[13] = biological target: Dual specificity mitogen-activated protein kinase kinase 7 (Homo sapiens) (UniProt O14733); test: Binding affinity to wild-type human full length MKK7 (M1 to R419 residues) expressed in HEK293 cells at 1 uM by Kinomescan method relative to control; type: cell-based; procedure, shortened: as §1
Sequence of Dual specificity mitogen-activated protein kinase kinase 7 (Homo sapiens) (O14733 whole entry, the tested form may be a part): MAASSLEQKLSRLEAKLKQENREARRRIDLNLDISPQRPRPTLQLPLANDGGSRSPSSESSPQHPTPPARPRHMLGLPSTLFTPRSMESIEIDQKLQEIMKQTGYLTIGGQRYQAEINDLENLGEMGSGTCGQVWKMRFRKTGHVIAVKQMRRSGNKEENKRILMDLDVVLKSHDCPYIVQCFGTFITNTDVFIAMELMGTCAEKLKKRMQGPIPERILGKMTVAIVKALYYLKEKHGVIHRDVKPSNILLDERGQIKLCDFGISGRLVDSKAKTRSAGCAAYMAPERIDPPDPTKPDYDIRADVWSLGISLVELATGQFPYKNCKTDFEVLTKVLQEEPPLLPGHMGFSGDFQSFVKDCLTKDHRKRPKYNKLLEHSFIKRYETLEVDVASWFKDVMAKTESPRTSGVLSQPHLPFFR

[14] = biological target: Bromodomain-containing protein 4 (Homo sapiens, UniProt O60885); test: Inhibition of BRD4 (unknown origin) by AlphaScreen assay
[15] = biological target: Cyclin-dependent kinase 2 (Homo sapiens) (UniProt P24941); test: Binding affinity to wild-type human full length CDK2 (M1 to L298 residues) expressed in Escherichia coli BL21 at 1 uM by Kinomescan method relative to control
[16] = biological target: Citron Rho-interacting kinase (Homo sapiens) (UniProt O14578); test: Binding affinity to wild-type human partial length CIT (M68 to E432 residues) expressed in Escherichia coli BL21 at 1 uM by Kinomescan method relative to control
Sequence of Citron Rho-interacting kinase (Homo sapiens) (O14578 whole entry, the tested form may be a part): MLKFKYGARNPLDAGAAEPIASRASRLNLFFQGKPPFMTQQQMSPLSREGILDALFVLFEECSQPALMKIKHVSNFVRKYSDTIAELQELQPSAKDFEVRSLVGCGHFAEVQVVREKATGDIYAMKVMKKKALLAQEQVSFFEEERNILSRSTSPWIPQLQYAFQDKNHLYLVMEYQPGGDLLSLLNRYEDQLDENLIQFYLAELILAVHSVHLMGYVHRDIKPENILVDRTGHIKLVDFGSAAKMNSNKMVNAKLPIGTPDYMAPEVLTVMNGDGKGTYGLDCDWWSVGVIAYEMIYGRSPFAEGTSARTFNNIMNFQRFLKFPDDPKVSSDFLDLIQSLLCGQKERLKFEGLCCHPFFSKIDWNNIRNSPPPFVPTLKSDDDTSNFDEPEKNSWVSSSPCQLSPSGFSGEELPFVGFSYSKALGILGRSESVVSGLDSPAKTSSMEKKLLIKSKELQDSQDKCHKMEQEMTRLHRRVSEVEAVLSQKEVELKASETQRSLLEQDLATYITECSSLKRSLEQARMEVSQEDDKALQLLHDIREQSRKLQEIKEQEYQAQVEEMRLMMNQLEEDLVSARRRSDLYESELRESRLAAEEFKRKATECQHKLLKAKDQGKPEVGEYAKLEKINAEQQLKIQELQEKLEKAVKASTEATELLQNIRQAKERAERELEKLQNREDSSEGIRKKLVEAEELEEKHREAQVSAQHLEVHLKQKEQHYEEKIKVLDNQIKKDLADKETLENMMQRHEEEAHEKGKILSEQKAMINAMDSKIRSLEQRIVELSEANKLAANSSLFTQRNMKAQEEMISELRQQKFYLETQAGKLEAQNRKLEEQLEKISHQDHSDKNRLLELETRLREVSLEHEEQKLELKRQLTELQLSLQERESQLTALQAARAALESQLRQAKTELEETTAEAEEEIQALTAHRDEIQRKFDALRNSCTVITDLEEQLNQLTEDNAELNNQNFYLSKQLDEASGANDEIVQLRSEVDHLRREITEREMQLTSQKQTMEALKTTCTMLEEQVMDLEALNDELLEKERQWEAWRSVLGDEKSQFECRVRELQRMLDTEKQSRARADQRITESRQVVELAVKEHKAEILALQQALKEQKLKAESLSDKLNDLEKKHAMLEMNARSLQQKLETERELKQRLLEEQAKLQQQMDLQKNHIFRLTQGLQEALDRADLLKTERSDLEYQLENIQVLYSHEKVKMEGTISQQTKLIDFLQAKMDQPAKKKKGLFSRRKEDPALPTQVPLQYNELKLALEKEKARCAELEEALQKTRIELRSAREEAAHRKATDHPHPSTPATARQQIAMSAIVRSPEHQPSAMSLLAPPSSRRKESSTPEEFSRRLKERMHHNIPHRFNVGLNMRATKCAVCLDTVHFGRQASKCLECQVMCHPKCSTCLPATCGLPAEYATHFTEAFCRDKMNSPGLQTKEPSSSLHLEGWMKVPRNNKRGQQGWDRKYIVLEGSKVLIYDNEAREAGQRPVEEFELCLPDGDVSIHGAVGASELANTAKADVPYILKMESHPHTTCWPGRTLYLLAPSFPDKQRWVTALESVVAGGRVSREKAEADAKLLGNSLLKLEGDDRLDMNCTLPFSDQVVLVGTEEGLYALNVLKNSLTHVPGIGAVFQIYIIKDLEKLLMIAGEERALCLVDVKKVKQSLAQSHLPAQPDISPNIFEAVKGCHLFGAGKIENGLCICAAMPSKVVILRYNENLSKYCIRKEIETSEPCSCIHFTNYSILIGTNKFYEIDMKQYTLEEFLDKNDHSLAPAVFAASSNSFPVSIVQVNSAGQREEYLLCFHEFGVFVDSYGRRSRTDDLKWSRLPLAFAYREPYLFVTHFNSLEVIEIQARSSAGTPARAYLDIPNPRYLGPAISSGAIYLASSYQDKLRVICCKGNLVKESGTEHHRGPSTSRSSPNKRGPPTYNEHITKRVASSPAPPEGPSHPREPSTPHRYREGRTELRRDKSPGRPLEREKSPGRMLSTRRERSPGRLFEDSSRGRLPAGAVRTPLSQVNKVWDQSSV

[17] = biological target: Homeodomain-interacting protein kinase 4 (Homo sapiens) (UniProt Q8NE63); test: Binding affinity to wild-type human partial length HIPK4 (M1 to V384 residues) expressed in Escherichia coli BL21 at 1 uM by Kinomescan method relative to control
[18] = biological target: Inhibitor of nuclear factor kappa-B kinase subunit alpha (Homo sapiens) (UniProt O15111); test: Binding affinity to wild-type human full length IKK-alpha (M1 to E745 residues) expressed in HEK293 cells at 1 uM by Kinomescan method relative to control; type: cell-based; procedure, shortened: as §1
[19] = biological target: Calcium/calmodulin-dependent protein kinase kinase 1 (Homo sapiens) (UniProt Q8N5S9); test: Binding affinity to wild-type human partial length CAMKK1 (R65 to E414 residues) expressed in Escherichia coli BL21 at 1 uM by Kinomescan method relative to control
[20] = biological target: Mitogen-activated protein kinase kinase kinase kinase 2 (Homo sapiens) (UniProt Q12851); test: Binding affinity to wild-type human partial length MAP4K2 (M1 to G318 residues) expressed in HEK293 cells at 1 uM by Kinomescan method relative to control; type: cell-based
[21] = biological target: Dual specificity tyrosine-phosphorylation-regulated kinase 1B (Homo sapiens) (UniProt Q9Y463); test: Binding affinity to wild-type human full length DYRK1B (M1 to S629 residues) expressed in Escherichia coli BL21 at 1 uM by Kinomescan method relative to control; procedure, shortened: as §1

C=CC(=O)Nc1ccc(C(=O)Nc2ccc(Nc3ncc4c(n3)N(C)c3ccc(C)cc3C(=O)N4C)cc2)cc1
Activity [1]: 85% | Activity [2]: 99% | Activity [3]: 93% | Activity [4]: 75% | Activity [5]: 77% | pEC50 (Aurora kinase A): 8.24 | Activity [6]: 96% | Activity [7]: 80% | Activity [8]: 99% | Activity [9]: 100% | Activity [10]: 97% | Activity [11]: 100% | Activity [12]: 95% | Activity [13]: 100% | pIC50 [14]: 4.43 | Activity [15]: 100% | Activity [16]: 93% | Activity [17]: 95% | Activity [18]: 100% | Activity [19]: 100% | Activity [20]: 92% | Activity [21]: 90%

CCC(=O)Nc1ccc(C(=O)Nc2ccc(Nc3ncc4c(n3)N(C)c3ccc(C)cc3C(=O)N4C)cc2)cc1
Activity [1]: 66% | Activity [2]: 87% | Activity [3]: 97% | Activity [4]: 84% | Activity [5]: 77% | pEC50 (Aurora kinase A): 7.42 | Activity [6]: 86% | Activity [7]: 66% | Activity [8]: 95% | Activity [9]: 100% | Activity [10]: 95% | Activity [11]: 86% | Activity [12]: 87% | Activity [13]: 90% | pIC50 [14]: 4.47 | Activity [15]: 97% | Activity [16]: 97% | Activity [17]: 95% | Activity [18]: 99% | Activity [19]: 100% | Activity [20]: 97% | Activity [21]: 100%
